Results published in PubChem BioAssay.
Activity calls are given as the source filed them.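 Rule for the calls, unless noted: active = viability at or under a set limit in both replicates, limit being median viability minus 3 SD (cut at about 48% in these data, passing the limit was not always enough); inconclusive = at or under the limit in just one replicate; inactive = at or above the limit in both replicates.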

Legend:
[1] = reducers of endogenous Her2 protein level, primary screen, SKBR3 breast tumor cells, AlphaScreen, ATP viability (AID 461;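 active = Her2 level under about 52% in both replicate screens, with viability over 70% of control, limit read from the data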;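 for Her2 level: lower value means less Her2 protein in the cells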;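 for viability: percent of carrier control wells set as 100% viability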); conditions: 18-24 h, measured here: SKBR3 viability, ATP luminescence, at 10 µM
[2] = molecular target: Receptor tyrosine-protein kinase erbB-2 (Homo sapiens) (UniProt P04626); test: as above; conditions: 18-24 h, at 10 µM, stronger effect = lower value
Sequence of Receptor tyrosine-protein kinase erbB-2 (Homo sapiens) (P04626 whole entry, looked up): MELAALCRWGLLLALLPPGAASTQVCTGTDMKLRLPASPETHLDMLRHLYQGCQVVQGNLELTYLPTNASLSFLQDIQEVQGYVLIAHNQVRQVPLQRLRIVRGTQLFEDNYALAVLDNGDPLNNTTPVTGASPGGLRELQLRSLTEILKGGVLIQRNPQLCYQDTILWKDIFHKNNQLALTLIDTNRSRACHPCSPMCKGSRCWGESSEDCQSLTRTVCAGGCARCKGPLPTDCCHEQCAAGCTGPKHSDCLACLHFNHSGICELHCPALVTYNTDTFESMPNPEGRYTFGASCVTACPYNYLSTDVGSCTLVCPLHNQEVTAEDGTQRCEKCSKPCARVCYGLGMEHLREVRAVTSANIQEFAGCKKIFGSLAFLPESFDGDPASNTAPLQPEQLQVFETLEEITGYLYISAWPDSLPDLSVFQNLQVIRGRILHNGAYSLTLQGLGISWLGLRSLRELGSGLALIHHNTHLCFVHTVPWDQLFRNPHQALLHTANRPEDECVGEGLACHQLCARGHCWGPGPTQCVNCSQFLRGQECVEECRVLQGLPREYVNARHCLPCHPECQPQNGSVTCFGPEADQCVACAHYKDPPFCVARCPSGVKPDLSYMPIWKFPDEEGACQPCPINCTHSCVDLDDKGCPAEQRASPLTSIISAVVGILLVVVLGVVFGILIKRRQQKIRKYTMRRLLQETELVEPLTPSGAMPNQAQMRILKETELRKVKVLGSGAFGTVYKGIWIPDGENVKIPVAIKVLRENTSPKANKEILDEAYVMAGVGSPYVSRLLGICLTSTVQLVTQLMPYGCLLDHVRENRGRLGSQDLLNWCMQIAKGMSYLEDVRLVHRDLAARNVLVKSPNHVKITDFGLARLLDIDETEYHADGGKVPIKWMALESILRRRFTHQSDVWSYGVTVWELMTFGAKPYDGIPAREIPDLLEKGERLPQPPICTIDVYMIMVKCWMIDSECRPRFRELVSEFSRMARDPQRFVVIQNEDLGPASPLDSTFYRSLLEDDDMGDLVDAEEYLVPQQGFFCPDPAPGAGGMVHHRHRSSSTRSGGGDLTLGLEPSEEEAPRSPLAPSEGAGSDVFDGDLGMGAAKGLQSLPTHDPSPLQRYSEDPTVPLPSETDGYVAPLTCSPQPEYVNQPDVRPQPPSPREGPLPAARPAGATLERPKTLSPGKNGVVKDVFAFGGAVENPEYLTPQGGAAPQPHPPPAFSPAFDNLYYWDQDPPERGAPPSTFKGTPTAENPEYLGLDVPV

[3] = SK-BR-3 cell growth inhibitors, pilot screen, 24 h, human (AID 572;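 active = viability at or below 10% of carrier control in both of two separate runs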;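 note: compound exposure lasted between 18 and 24 h rather than exactly 24 h; 100% = carrier-treated control wells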); conditions: SK-BR-3 viability, CellTiter-Glo luminescence, at 10 µM, stronger effect = lower value
[4] = HUVEC growth inhibition – cell-based, human, primary screen (AID 575;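 active = viability at or below 30% in both replicate assays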;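 note: 100% = median of untreated cell wells with 0.1% DMSO on each plate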); conditions: HUVEC proliferation, CellTiter-Glo luminescence, 72 h; at 10 µM; stronger effect = lower value
Procedure, shortened: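 Assay system: Primary human umbilical vein endothelial cells | Quantity: 1250 cells per well | Medium: Supplemented EBM, 2% fetal bovine serum | Detection: CellTiter-Glo luminescence measuring cellular ATP | Read-out: % viability vs DMSO wells | Plate: Collagen-coated 384-well format | Times: 72 h exposure, 37 °C, 5% CO2, 30 min RT equilibration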

[5] = growth inhibitors of H69AR lung tumor, primary screen, human, duplicate replicates (AID 580); conditions: H69AR lung tumor cells viability, ATP luminescence, 72 h; at 10 µM; stronger effect = lower value;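 note: 100% = mean luminescence of untreated wells and 0% = no signal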
[6] = reversal of MRP1-mediated doxorubicin resistance, pilot screen, H69AR cells, doxorubicin co-treatment (AID 601;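 active = viability loss from added drug above about 55%, and viability with drug at most 40%, in both replicates, limit read from the data, passing the limit was not always enough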); conditions: CellTiter-Glo, 72 h, at 10 µM; for differential viability (reversal): stronger effect = higher value
[7] = 384-well plate pilot, post-Golgi transport modulator project, inhibition of yeast transport mutant growth (AID 636; in the data active = inhibition above about 31%); conditions: absorbance 615 nm, about 18 h, stronger effect = higher value
[8] = growth suppression of yeast trafficking mutant, preliminary HTS, modulators of trafficking downstream of Golgi apparatus project, 1536-format plate, OD 615 nm (AID 637; in the data active = inhibition above about 30%); conditions: yeast transport mutant growth, absorbance 615 nm, 18 h; stronger effect = higher value
[9] = H69AR cells + 2 uM doxorubicin, measured here: viability with 2 uM doxorubicin, stronger effect = lower value
[10] = H69AR cells, compound alone cytotoxicity

Row | Compound | viability [1] [%] | Her2 level [2] | viability [3] | viability [4] | viability [5] | differential viability (reversal) ([6]; H69AR cells + 2 uM doxorubicin) | viability [6, 9] [%] | viability [6, 10] [%] | inhibition [7] | inhibition [8]
1 | CCn1cc(C(C)NC(=O)COc2ccc(Cl)cc2C)c(C)n1 (stereo not given) | 97 | 101% (inactive) | 97% (inactive) | 93.9% (inactive) | 105% (inactive) | 13.9% (inactive) | 91.3 | 105 | -2.89% (inactive) | -4% (inactive)
2 | Cc1cc(C)cc(NC(=O)C2CCCN(S(=O)(=O)c3cnc[nH]3)C2)c1 (stereo not given) | 99 | 96% (inactive) | 99% (inactive) | 92.5% (inactive) | 88.6% (inactive) | -1.48% (inactive) | 90.1 | 88.6 | -4.27% (inactive) | 0.67% (inactive)
3 | CC1NC(=O)NC1CCCCCC(=O)NCCc1ccccc1 (stereo not given) | 112 | 80% (inactive) | 112% (inactive) | 90.4% (inactive) | 93.3% (inactive) | 7.38% (inactive) | 85.9 | 93.3 | -5.07% (inactive) | 0.79% (inactive)
4 | COCC(=O)N(c1ccc(C(C)C)cc1)C1C=CS(=O)(=O)C1 (stereo not given) | 93.5 | 80% (inactive) | 93.5% (inactive) | 78.9% (inactive) | 89.6% (inactive) | 0.84% (inactive) | 88.8 | 89.6 | -3.08% (inactive) | 0.83% (inactive)
5 | Cc1ccc(Cn2c(SCCN3CCCCC3)nc3c2c(=O)[nH]c(=O)n3C)cc1 | 94.5 | 104% (inactive) | 94.5% (inactive) | 84.1% (inactive) | 81.7% (inactive) | -3.14% (inactive) | 84.8 | 81.7 | -7.6% (inactive) | -6.83% (inactive)
6 | CC(=O)N1C(=O)C2(C(C#N)=C(N)Oc3cc(C)oc(=O)c32)c2ccccc21 (stereo not given) | 95.5 | 112% (inactive) | 95.5% (inactive) | 95.9% (inactive) | 88.1% (inactive) | 7.52% (inactive) | 80.6 | 88.1 | 1.84% (inactive) | -2.91% (inactive)
7 | O=C(COc1ccc(Cl)cc1)NCc1nnc(SCC(=O)Nc2ccc3c(c2)OCCO3)o1 | 102 | 122% (inactive) | 102% (inactive) | 112% (inactive) | 97.3% (inactive) | -3.68% (inactive) | 101 | 97.3 | 2.82% (inactive) | -11.7% (inactive)
8 | S=c1[nH]nc(-c2cccc(Br)c2)o1 | 91 | 130% (inactive) | 91% (inactive) | 88.2% (inactive) | 96.1% (inactive) | 3.51% (inactive) | 92.6 | 96.1 | -1.58% (inactive) | -8.83% (inactive)
9 | CCN(CC)c1ccc(NC(=O)CN2CCN(CC(=O)Nc3ccccc3F)CC2)cc1 | 81.5 | 93.5% (inactive) | 81.5% (inactive) | 80.2% (inactive) | 99.6% (inactive) | 11% (inactive) | 88.6 | 99.6 | -3.95% (inactive) | -1.33% (inactive)
10 | CCOC(=O)C1CCCN(C(=O)c2cc3c(=O)n4cccc(C)c4nc3n2C)C1 (stereo not given) | 106 | 77% (inactive) | 106% (inactive) | 108% (inactive) | 94.3% (inactive) | 5.81% (inactive) | 88.4 | 94.3 | -7.3% (inactive) | 2.7% (inactive)
11 | CC(C)C(NC(=O)c1ccco1)C(=O)NCC(c1ccco1)N1CCCCC1 (stereo not given) | 96.5 | 94.5% (inactive) | 96.5% (inactive) | 94.8% (inactive) | 93.9% (inactive) | 18.1% (inactive) | 75.8 | 93.9 | -2.97% (inactive) | -0.32% (inactive)
12 | O=S(=O)(Nc1ccn(-c2ccccc2)n1)c1ccc(Br)cc1 | 89 | 86.5% (inactive) | 89% (inactive) | 85.7% (inactive) | 87.5% (inactive) | -6.15% (inactive) | 93.7 | 87.5 | -3.77% (inactive) | 0.16% (inactive)
13 | O=C(Cn1cnc2c(nnn2-c2ccc(F)cc2)c1=O)N1CCCc2ccccc21 | 101 | 117% (inactive) | 101% (inactive) | 90.5% (inactive) | 103% (inactive) | 16.3% (inactive) | 86.6 | 103 | -9.59% (inactive) | -2.7% (inactive)
14 | O=C(NCC(c1cccnc1)N1CCN(c2ccccc2)CC1)c1ccc2c(c1)OCO2 (stereo not given) | 92 | 94% (inactive) | 92% (inactive) | 105% (inactive) | 90.8% (inactive) | -7.41% (inactive) | 98.2 | 90.8 | -4.46% (inactive) | 12.9% (inactive)
15 | Cc1ccccc1-c1nc(CN2CCC(C(=O)NCc3cccnc3)CC2)c(C)o1 | 88.5 | 82.5% (inactive) | 88.5% (inactive) | 85.7% (inactive) | 87.1% (inactive) | 0.825% (inactive) | 86.3 | 87.1 | -1.71% (inactive) | 0% (inactive)
